# Source: PubChem (several laboratories)
# Rows were chosen to be rich in hits. Some 2.4% of all compounds tested hit in one or more screens of this group.
# GSTO1 inh – counter-screen for RBBP9 inhibitors: inhibitors of human GSTO1; actives 1.1% (n = 300,000); AID 1974; inhibition, % at 5.96 µM; recombinant GSTO1, activity-based probe fluorescence polarization;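 active = inhibition above the campaign mean inhibition plus 3 SD, cut at about 35% in these data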;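 also: 0% = GSTO1-1 with DMSO and 100% = wells lacking GSTO1-1 enzyme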
# SIAE inh – human SIAE inhibition, primary screen. Q9HAT2. SIAE FP-Rh probe binding, fluorescence polarization. inhibition, % at 9.66 µM. actives 0.69% (n = 370,000). AID 1053197;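 active = inhibition above a cutoff: mean of compounds within the control limits plus 3 SD of those, cut at about 17% in these data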;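 also: 0% = plate median of compound wells and 100% = probe without SIAE protein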
# Apaf-1 inh – human Apaf-1 inhibition. reconstituted apoptosome caspase-3 activity, DEVD-Rh110 fluorescence. O14727. inhibition, % at 20 µM. actives 0.71% (n = 330,000); active = inhibition of at least 40% at 20 µM;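 also: plate controls were DMSO wells for no effect and DEVD-CHO caspase inhibitor wells for full effect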
#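 Material: reconstituted apoptosome with Apaf-1, cytochrome c, caspase-9, procaspase-3, dATP. Technique: Rh110 fluorescence intensity. Buffer or medium: pH 7.5 Hepes buffer with CHAPS, BSA, DTT. Times: 30 min plus 50 min, RT.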
# TCR CD3 inh – human TCR-CD3 binding inhibition | actives 0.37% (n = 360,000) | TAMRA-labeled TCR probe fluorescence, biochemical | AID 651800 | inhibition, % at 9.4 µM; in the data active = inhibition above about 19%;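 also: recombinant mutant TCR 2C K166C tagged with TAMRA read by polarization; 0% = receptor in buffer alone and 100% = receptor with positive control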
# TDP2 absorb – blocks human TDP2 phosphodiesterase activity; O95551; recombinant TDP2, T5PNP hydrolysis, p-nitrophenol absorbance 415 nm; inhibition, % at 12.8 µM; actives 0.34% (n = 370,000);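 active = inhibition above the mean of all tested compounds plus 3 SD, set per campaign, cut at about 25% in these data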;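 also: 0% = DMSO with enzyme and 100% = buffer with substrate but no TDP2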
# Target sequence (O95551 whole entry, looked up): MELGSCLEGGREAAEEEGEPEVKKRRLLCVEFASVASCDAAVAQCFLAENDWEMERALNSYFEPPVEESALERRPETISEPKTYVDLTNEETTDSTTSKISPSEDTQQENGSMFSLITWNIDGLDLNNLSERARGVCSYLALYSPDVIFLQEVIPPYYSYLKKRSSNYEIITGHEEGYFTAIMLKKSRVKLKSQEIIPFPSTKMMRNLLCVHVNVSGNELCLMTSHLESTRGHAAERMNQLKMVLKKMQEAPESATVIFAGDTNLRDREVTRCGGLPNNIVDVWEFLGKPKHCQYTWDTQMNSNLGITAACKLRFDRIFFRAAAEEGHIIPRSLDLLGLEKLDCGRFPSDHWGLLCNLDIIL
#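 System: recombinant human TDP2 / Amount: 120 nM TDP2 per well / Also added: 5 mM T5PNP chromogenic substrate / Doses: 12.8 µM single point, 1% DMSO / Incubation: 2 h at 37 °C / Detection: p-Nitrophenol epi absorbance / Evaluation: % inhibition relative to enzyme-containing and enzyme-free wells / Repeats: singlicate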
# PAD4 FP inh – blocks human protein arginine deiminase 4; actives 0.41% (n = 330,000); recombinant PAD4, RCA probe fluorescence polarization; Q9UM07; inhibition, % at 6.36 µM; AID 485272;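 active = percent inhibition above a cutoff equal to the mean of all tested compounds plus 3 SD, cut at about 15% in these data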;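 also: 0% = PAD4 with RCA probe and DMSO and 100% = probe without PAD4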
# TDP2 confirm – confirmation of human TDP2 inhibitors. inhibition, % at 12.8 µM. recombinant human TDP2, absorbance read-out. actives 22% (n = 1,100). shares compounds with TDP2 absorb; in the data active = inhibition above about 25%;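 also: 0% = vehicle with enzyme and 100% = no enzyme buffer only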
# Numbers without * were called inactive; · = no result given.
SMILES,GSTO1 inh,SIAE inh,Apaf-1 inh,TCR CD3 inh,TDP2 absorb,PAD4 FP inh,TDP2 confirm
NS(=O)(=O)c1ccc(-c2ccc(/C=C3\SC(=S)N(C4CCS(=O)(=O)C4)C3=O)o2)cc1 (stereo not given),13,3,5,-14,29*,-16,-1
CC1=NN(Cc2cc(C(C)(C)C)c(O)c(C(C)(C)C)c2)C(=O)C1,14,3,12,3,25*,-7,0
CC(C)C1Cc2[nH]c(=O)c(C(=O)O)cc2CO1 (stereo not given),-3,-2,-15,4,29*,-5,9
CC1CCN(CCOc2cc(Cl)ccc2Cl)CC1,-5,-2,-1,-7,25*,0,1
Nn1cnnc1N/N=C/c1ccc(Cl)cc1Cl,·,-1,2,-7,73*,·,-7
Cc1cc2nn(-c3cccc4ccccc34)nc2cc1N,15,3,28,4,-2,-3,·
COc1ccccc1/C=C/c1nc(S(=O)(=O)c2ccccc2)c(N2CCC(C(N)=O)CC2)o1,1,5,13,6,26*,1,-11
COC(=O)/C=C1/SC(=NC(=O)c2ccc(Cl)cc2)NC1=O,0,-7,-12,4,25*,-6,2
COc1cc(C2NC(=S)NC(O)(C(F)(F)F)C2C(=O)c2cccs2)cc(OC)c1O (stereo not given),-1,13,-11,-2,0,-2,·
CCOc1ccc2nc(NC(=S)N(C)C)sc2c1,-8,4,-4,5,26*,2,17
O=C(Nc1cc(-c2ccccc2)nn1-c1c(Cl)cccc1Cl)c1ccc(F)cc1,·,-9,9,-2,4,-2,·
C=CCn1cc(CN2CCC(C(=O)Nc3ccc(Oc4cccnc4)cc3)CC2)c(C)n1,4,-3,-6,-7,-27,5,·
Cc1nn(-c2ccccc2)c2c1C(c1ccc([N+](=O)[O-])cc1)C(C#N)=C(N)O2 (stereo not given),12,9,9,-7,62*,-13,0
C(=NN=C(NN=Cc1cccs1)NN=Cc1cccs1)c1cccs1,·,4,·,-3,54*,·,-1
COc1ccc(Nc2nc3ccccc3n3cnnc23)cc1Cl,-4,12,7,-6,26*,-2,-4
O=S(=O)(c1ccc(SCCOc2ccccc2)nc1)N1CCCC1,·,2,2,4,5,2,·
N#Cc1c(-c2ccccc2)cc(-c2ccc(O)cc2)nc1N,-12,-8,11,2,29*,-4,-5
CC(=O)Nc1ccc(S(=O)(=O)Nc2cccc3[nH]ncc23)cc1,5,10,-12,3,-5,-5,·
CC/C(=N\NC(=S)Nc1cc(C)ccc1C)c1ccc(OC(F)F)cc1,27,8,17,-7,3,-5,·
Cc1cc(/C=C2\SC(=S)NC2=O)c(C)n1C,46*,-2,-14,6,25*,-6,-4
CCOc1cccc(OCCCCn2cnc3ccccc3c2=O)c1,-4,3,-9,1,25*,2,0
Cc1cc(=O)c2c(o1)C(=O)c1occc1C2=O,·,5,·,9,36*,·,21
NC1=NC(=Nc2cccc(S(N)(=O)=O)c2)c2ccccc21,7,-5,-2,2,4,1,·
N#CCCN(C(=O)COC(=O)c1cccc(S(=O)(=O)N2CCCC2)c1)c1ccc(F)cc1,2,-3,6,-2,-5,1,·
COc1cc(OC)cc(-n2nnnc2SCC(=O)NCc2cccs2)c1,5,-9,6,2,-21,-2,·
Cc1cccc2cc(CN(Cc3ccco3)C(c3nnnn3CCc3ccccc3)C(C)C)c(=O)[nH]c12 (stereo not given),-5,-12,13,-6,-5,4,·
c1ccc(OCCN2CCOCC2)cc1,-5,2,0,-1,31*,0,7
O=C(/C=C/c1ccco1)Nc1cccc(C(=O)Nc2ccccc2C(=O)O)c1,-146,-64,5,6,28*,-13,12
Cc1ccccc1NC(=O)CN1CCN(C)CC1,13,9,3,8,36*,-3,5
